Compound activity: PubChem BioAssay, Johns Hopkins Ion Channel Center
The list is not random: actives were taken first. Their share in the collection is about 3.5%.
MrgX1 ag: agonists of human MrgX1 receptor; Q96LB2; MrgX1-HEK293 cells, Fluo-4 calcium fluorescence, agonist mode; stronger effect = higher value; B-score at 10 µM; 310,000 compounds, 0.44% hits; AID 588627;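 active = calcium response B-score plate-corrected fluorescence ratio at least 3 library SD, with starting fluorescence B-score inside 5 SD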
Target sequence (Q96LB2 whole entry, looked up): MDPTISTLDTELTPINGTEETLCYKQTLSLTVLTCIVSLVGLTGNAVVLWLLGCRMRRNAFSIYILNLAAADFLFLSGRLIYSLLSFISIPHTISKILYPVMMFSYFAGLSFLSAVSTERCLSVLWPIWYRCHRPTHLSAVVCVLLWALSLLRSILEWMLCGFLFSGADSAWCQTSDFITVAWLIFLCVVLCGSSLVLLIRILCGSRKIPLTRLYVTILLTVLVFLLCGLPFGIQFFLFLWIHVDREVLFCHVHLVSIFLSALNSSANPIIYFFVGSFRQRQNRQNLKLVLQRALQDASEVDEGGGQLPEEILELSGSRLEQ
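Material: HEK293 cells stably expressing human MrgX1 receptor | Quantity: 15,000 cells per well | Times: Cells plated overnight, dye loaded 0.5 h 37 °C, 0.5 h room temperature | Measured by: Kinetic Fluo-4 NW fluorescence of intracellular calcium | Control set: Positive and negative controls per plate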
RGS4 act: potentiators or activators of RGS4 | HEK293 M3R/inducible RGS4, carbachol calcium flux Fluo4; stronger effect = lower value | B-score at 10 µM | 310,000 compounds, 0.92% hits | AID 463111;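 active = B-score of the integrated calcium signal more than 4 SD below the library mean, with starting fluorescence not abnormally high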;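 note: negative B-score means reduced calcium response which marks RGS4 activation or potentiation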
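System – HEK293 FlpIn-TREx cells, stable M3R, doxycycline-inducible RGS4 · Reagent – ECmax carbachol challenge · Times – compound preincubation 20 min at room temperature before agonist · Technique – Fluo4 fluorescence kinetic imaging of calcium · Measure – B score of integrated Fluo4 ratio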
RGS4 block: human RGS4 inhibition. P49798. HEK293 M3R/RGS4 inducible, Fluo-4 calcium flux; stronger effect = higher value; triggered by carbachol at its EC20. B-score at 10 µM. 310,000 compounds, 0.45% hits;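 active = B-score, a plate-corrected calcium signal, over three deviations above library mean, with baseline fluorescence within five deviations of library mean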;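 note: RGS4 expression induced by doxycycline in cells with stable M3 receptor; B-score is computed from the integrated fluorescence ratio over baseline after carbachol; higher B-score means a larger calcium signal and so more RGS4 inhibition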
Target sequence (P49798 whole entry, looked up): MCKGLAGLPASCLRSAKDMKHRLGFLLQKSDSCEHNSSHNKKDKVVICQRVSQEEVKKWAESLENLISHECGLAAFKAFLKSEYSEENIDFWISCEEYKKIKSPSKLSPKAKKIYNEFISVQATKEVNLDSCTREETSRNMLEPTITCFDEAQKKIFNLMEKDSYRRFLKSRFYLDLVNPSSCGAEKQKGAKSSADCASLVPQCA
MrgX1 allo act: human MrgX1 positive allosteric modulation, primary screen; AID 588675; MrgX1-HEK293, Fluo-4 calcium flux, FDSS; stronger effect = higher value; Q96LB2; B-score at 10 µM; 310,000 compounds, 0.63% hits;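 active = plate-corrected calcium response at least 3 library SD above typical, normal starting fluorescence, not activating the receptor alone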;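 note: compound read alongside a low EC10 to EC30 dose of BAM8-22 agonist; peak minus trough fluorescence over baseline measured at the second addition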
MrgX1 antagonist: antagonists of human MrgX1 receptor; Q96LB2; MRGX1-HEK293 calcium flux, Fluo-4, BAM8-22 antagonism; stronger effect = lower value; B-score at 10 µM; 310,000 compounds, 1.3% hits;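 active = calcium-response B-score plate-corrected more than 3 library SD below zero, starting fluorescence within 5 deviations, no agonist response on first addition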;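 note: peak minus trough fluorescence over baseline after final BAM8-22 challenge near maximal dose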
* marks the source's active call; other numbers are inactive results; i = inactive; / = not tested or not shown.

SMILES | MrgX1 ag | RGS4 act | RGS4 block | MrgX1 allo act | MrgX1 antagonist
Clc1ccccc1-c1nc(-c2ccncc2)no1 | i | i | i | i | i
O=C(Nc1ccc(Cl)cc1)NN1CC(=O)N(c2cccc(C(F)(F)F)c2)CC1=O | i | i | i | i | i
O=C1c2ccccc2C(O)(c2ccccc2)N1c1ccncc1 (configuration not stated) | i | i | i | i | i
C/C(=N\NC(=O)c1ccc(Cn2cc([N+](=O)[O-])cn2)o1)c1cccc(NC(=O)C(C)C)c1 | i | i | i | i | -5.6*
Cc1ccc(S(=O)(=O)Nc2c(O)ccc3ccccc23)cc1 | 47* | i | i | i | i
COc1cccc(NC(=S)N(Cc2cccc(Br)c2)CC2CCC(C(=O)O)CC2)c1 (configuration not stated) | i | i | i | i | i
Cc1c(C(=O)Nc2ccc(Cl)cc2)c2ccccn2c1C(=O)c1ccc(F)cc1 | i | -9.1* | i | i | i
COc1ccc(N=c2ssnc2Cl)cc1 | 27* | i | i | i | i
CN(Cc1ccccc1C#N)S(=O)(=O)c1cccs1 | i | i | i | i | i
C=CCc1ccc(OCCCCCN2CCOCC2)c(OC)c1 | i | -7.5* | i | i | i
COc1ccc(NC(=O)CC23CC4CC(CC(C4)C2)C3)cn1 | i | i | i | i | i
COc1c(C)cccc1C(=O)NC(=S)Nc1ccccc1N1CCCC1 | i | -7.6* | i | i | i
Cc1ccc(NC(=O)C2CCC(N3C(=O)C4CCCCC4C3=O)CC2)cc1 (configuration not stated) | i | i | i | i | i
CCN(Cc1ccc(NC(C)=O)cc1)CC1CCCN(CCc2cccc(F)c2)C1 (configuration not stated) | i | i | i | i | i
C[n+]1ccccc1/C=C/c1ccc([N+](=O)[O-])cc1 | i | i | i | i | i
COc1ccc(OCC(=O)NNC(=S)NC(=O)c2ccc(Br)o2)cc1 | i | i | i | i | i
COc1ccccc1CN(C)C(=O)c1sccc1-c1ccccc1 | i | i | i | i | i
CC(SCc1ccccc1)C(=O)Nc1ccccc1-c1ccccc1 (configuration not stated) | i | i | i | 12* | i
CCc1ccc(C2C(C#N)=C(N)SC(N)=C2C#N)s1 | i | i | i | i | -6.1*
C[n+]1c2n(c3ccccc31)N=C(c1ccc(-c3ccccc3)cc1)CS2 | i | i | i | i | -6.5*
CC(C)CC(NC(N)=O)C(=O)NCCc1ccc(Cl)cc1 (configuration not stated) | i | i | i | i | i
CCc1ccc2oc(C(=O)NCC(c3ccc(OC)cc3)N3CCCCC3)c(C)c2c1 (configuration not stated) | i | -8.1* | i | i | i
CCN1CCN(CCCNC(=O)c2ccccc2NC(=O)C2=C(C)OCCS2)CC1 | i | i | i | i | i
COc1ccc(N2CCN(C(=O)c3ccc(CNS(=O)(=O)c4cc(C)ccc4C)cc3)CC2)cc1 | i | i | i | i | i
Cc1cc(C)c(S(=O)(=O)Nc2ccc3c4c(cccc24)CC3)c(C)c1 | i | -7.5* | i | i | i
SMILES | MrgX1 ag | RGS4 act | RGS4 block | MrgX1 allo act | MrgX1 antagonist
O=C(O)C1Sc2[nH]c(=O)sc2C2c3cc(Cl)ccc3OC(=O)C12 (configuration not stated) | i | i | i | i | i
Nc1cccn2c(-c3ccc(Cl)cc3)cnc12 | i | i | i | i | i
COc1ccc(CN2CCN(CC=C(C)C)C(CCO)C2)cc1Cn1cccn1 (configuration not stated) | 28* | i | i | i | i
CC(C)(C)N(Cc1ccccc1)C(=O)c1ccc(Cl)cc1[N+](=O)[O-] | i | -10* | i | i | i
COc1ccccc1CNC(=O)c1cc(C)nn1-c1ccccc1 | i | i | i | i | i
Cn1nc(-c2ccccc2)c(C#N)c1Sc1cccc(Cl)c1 | i | -7.3* | i | i | i
CN(CCOc1ccc(Cl)cc1)C(=O)C1CCN(C(=O)c2ccc(Cl)cc2)CC1 | i | i | i | i | i
COc1ccc(C(=O)/C=C/c2cc(OC)c(O)c(OC)c2)c(F)c1 | 30* | i | i | i | i
CCC1(c2ccc(F)cc2)NC(=O)N(CC(=O)NC2CC2)C1=O (configuration not stated) | i | i | i | i | i
COc1ccc(C(=O)OCCc2sc[n+](CC(=O)c3ccccc3)c2C)cc1 | i | -11* | i | i | i
CC1CN(C(=O)CCNC(=O)c2ccc(Br)cc2)CC(C)O1 (configuration not stated) | i | i | i | i | i
Cc1cccc(C(=O)NNC(=O)c2ccccc2Br)c1 | i | i | i | i | i
COc1cc(N2CCCC2)c(OC)cc1/C=C(/C#N)c1ccc(F)cc1 | i | i | i | i | -4.9*
Cc1ccc(Nc2nc(C)cc(C)c2C(N)=O)c(C)c1 | i | i | i | i | i
CS(=O)(=O)c1ccc(Cl)c(NC(=O)COC(=O)CNC(=O)c2ccc3ccccc3c2)c1 | i | i | i | i | i
Cc1cc(C)c(S(=O)(=O)N2CCN(C(=O)c3ccc(-n4cncn4)c([N+](=O)[O-])c3)CC2)c(C)c1 | i | i | i | i | i
O=C(CSc1nnc2ccccn12)N1CCOCC1 | i | i | i | i | i
Oc1ccccc1C1=Nc2nc3ccccc3n2C(c2ccccc2)C1 (configuration not stated) | i | i | i | 17* | i
OC(c1cc(-c2ccc(C(F)(F)F)cc2)nc(C(F)(F)F)c1)C1CCCCN1 (configuration not stated) | i | -7.8* | i | i | -5.4*
C[n+]1cccc(C(=O)NNC(=O)C23CC4CC(CC(C4)C2)C3)c1 | i | i | i | i | i
COc1ccc(CCNC(=O)c2ccc3c(c2)NC(=O)C(CSCc2cc(C)ccc2C)N3)cc1OC (configuration not stated) | 28* | i | i | i | i
Cc1coc2cc3oc(=O)c(CCC(=O)NC4CC4)c(C)c3cc12 | i | i | i | 9.4* | i
Cc1nc(N2CCN(c3ccccn3)CC2)c2c(C)c(C(=O)N3CCN(c4cccc(Cl)c4)CC3)sc2n1 | i | -7.1* | i | i | i
CCOc1ccc(C(=O)OCn2nnc3ccccc3c2=O)cc1OC | i | i | i | i | -7.6*
